These results are taken from the array DNA melting data of Ke et al. (doi:10.1101/2024.01.08.574731).

Data set [1] in a line: folding enthalpy; higher = less favourable; fluorescence melt of hairpins on a sequencing array, two-state fit. The note with it: sodium 0.088 M. The method in brief: (§1)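 To match UV melts, fitted temperatures were raised by 9.35 °C. These fits were bootstrapped two-state models that gave melting temperature and folding enthalpy, combined by inverse variance over four replicates. The input was normalised Cy3 fluorescence of library hairpins with annealed Cy3 and quencher oligos on a sequenced MiSeq flow cell, imaged in 50 mM Na-HEPES pH 8.0, 25 mM NaCl in 2.5 °C steps up to 60 °C.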

A short description of data set [2]: melting temperature; fluorescence melt of hairpins on a sequencing array, two-state fit, raised by 9.35 °C to match UV melts. The note with it: sodium 0.088 M. The method in brief: as §1

As for GTATGCGAAAGCATGTAC ((((((....)))..))), the folding enthalpy in data set [1] was -10.6 kcal/mol. Moreover, in data set [2], the Tm is 38 °C.

GGTCATGGAAACATGGCC ((.((((....)))).)): the folding enthalpy in data set [1] was -60.3 kcal/mol. In data set [2], the Tm turned out to be 54.5 °C.

GGTGCCGAAAGGCAACC ((((((....))).))): in data set [1], the folding enthalpy was -19.6 kcal/mol. In addition, in data set [2], the Tm is 66.1 °C.

For GATCCTAAGTAGGATC ((((((....)))))), the folding enthalpy in data set [1] is -39.5 kcal/mol. Also, the Tm in data set [2] came to 51.7 °C.

For GGCGACGCGAAAGCGGCC (((..(((....)))))), the folding enthalpy in data set [1] was -11.1 kcal/mol. The Tm in data set [2] is 57.6 °C.

Take GGACGCGAAAGCGTCTCC ((((((....)))..))): the folding enthalpy in data set [1] was -6.35 kcal/mol. In addition, the Tm in data set [2] was found to be 62.5 °C.

Regarding CGCAACGGAAACGTCGCG (((.(((....))).))), the folding enthalpy in data set [1] is -42.6 kcal/mol. Further, the Tm in data set [2] was found to be 52.1 °C.

As for GTCCTGGGAAACTAGGAC (((((.(....).))))), the folding enthalpy in data set [1] is -42.9 kcal/mol. Besides, the Tm in data set [2] stood at 49.1 °C.

CGACAGCGGAAACGCTCG (((..(((....)))))): the folding enthalpy in data set [1] was -12.9 kcal/mol. In data set [2], the Tm was 40.3 °C.

GTTTAGGGAAACTTAGAC ((.((.(....).)).)): the folding enthalpy in data set [1] is -13.6 kcal/mol. In addition, the Tm in data set [2] worked out at 32.8 °C.

Consider GGAGGCGAAAGCCCTTCC ((((((....)))..))), for which the folding enthalpy in data set [1] was -15.2 kcal/mol. Besides, the Tm in data set [2] amounted to 53.1 °C.

Turning to GAATGCGAAAGCAATTC ((((((....))).))), the folding enthalpy in data set [1] was -18.7 kcal/mol. Further, the Tm in data set [2] amounted to 48.4 °C.

For GGTGTGCGAAAGCAGACC (((.(((....))).))), the folding enthalpy in data set [1] is -33.9 kcal/mol. For the same sequence, the Tm in data set [2] turned out to be 64.4 °C.

In the case of GGCACCGAAAGGTAAGCC ((((((....)))..))), the folding enthalpy in data set [1] was -35 kcal/mol. For the same sequence, the Tm in data set [2] came to 52.6 °C.

On to GCCGTGCGAAAGCGTGGC (((..((....))..))), for which, in data set [1], the folding enthalpy is -37.1 kcal/mol. For the same sequence, the Tm in data set [2] came to 63.4 °C.

For GATCGGCGGACCGATC ((((((....)))))), in data set [1], the folding enthalpy was -38.8 kcal/mol. In addition, the Tm in data set [2] worked out at 57.2 °C.

For GCGGTTGGAAACAACTGC ((.((((....)))).)), in data set [1], the folding enthalpy was -46.5 kcal/mol. The Tm in data set [2] is 55.6 °C.

With GCTATCGAAAGATTTAGC ((((((....)))..))), the folding enthalpy in data set [1] is -19.9 kcal/mol. Besides, the Tm in data set [2] amounted to 32.7 °C.

Consider GTTTCCCGAAAGGGTAAC (((.(((....))).))), for which, in data set [1], the folding enthalpy was -22.5 kcal/mol. Moreover, the Tm in data set [2] came to 47.9 °C.

Consider GCGGGAGGAAACTCCTGC ((.((((....)))).)), for which the folding enthalpy in data set [1] was -39 kcal/mol. Further, the Tm in data set [2] worked out at 58.1 °C.

Take GCGCCCACGAAAGTGCGC (((..(((....)))))): in data set [1], the folding enthalpy is -35.2 kcal/mol. Also, in data set [2], the Tm was 56 °C.

Regarding GAATGCGGAAACACATTC (((((.(....).))))), the folding enthalpy in data set [1] is -32.6 kcal/mol. The Tm in data set [2] was 39.8 °C.

For the sequence GTCCGAGAAATCGGAC ((((((....)))))), the folding enthalpy in data set [1] is -34.5 kcal/mol. The Tm in data set [2] is 65.9 °C.

Regarding GCTCACGGAAACGCGAGC ((((.((....)).)))), the folding enthalpy in data set [1] was -51.9 kcal/mol. The Tm in data set [2] came to 53.4 °C.

As for GATCTGCTCCAGATC ((((((...)))))), the folding enthalpy in data set [1] was -31.1 kcal/mol. Moreover, in data set [2], the Tm worked out at 50.4 °C.

As to GTTGTAGGAAACTATAAC (((.(((....))).))), in data set [1], the folding enthalpy is -24.6 kcal/mol. Besides, in data set [2], the Tm turned out to be 34 °C.

Regarding GCGGTTTCCGC ((((...)))), the folding enthalpy in data set [1] was -29.4 kcal/mol. Besides, the Tm in data set [2] was determined as 60.5 °C.

In the case of GCCCACGAAAGTGCGGGC ((((((....)))..))), in data set [1], the folding enthalpy was -28.4 kcal/mol. Also, the Tm in data set [2] was 55 °C.

Take GGACCTCGAAAGAGATCC (((.(((....))).))): in data set [1], the folding enthalpy is -30.6 kcal/mol. For the same sequence, the Tm in data set [2] came to 46.7 °C.

Regarding GTTCGAGGAAACTTGAAC ((((.((....)).)))), the folding enthalpy in data set [1] was -32.4 kcal/mol. Further, the Tm in data set [2] came to 44.5 °C.

Take GATCGTCTTTACGATC ((((((....)))))): in data set [1], the folding enthalpy is -34.3 kcal/mol. In addition, the Tm in data set [2] came out at 55.2 °C.

For GCACACGAAAGTGGATGC ((((((....)))..))), the folding enthalpy in data set [1] was -17.9 kcal/mol. Further, the Tm in data set [2] was found to be 45.6 °C.

GCTAACGGAAACGTTAGC (((((((....))))))): in data set [1], the folding enthalpy was -47.9 kcal/mol. Also, the Tm in data set [2] was 66.2 °C.

In the case of GCGACGGATCGC ((((....)))), the folding enthalpy in data set [1] is -14.9 kcal/mol. For the same sequence, the Tm in data set [2] is 46.8 °C.

Consider GAAGCCGAAAGGCTATTC ((((((....)))..))), for which, in data set [1], the folding enthalpy was -8.63 kcal/mol. In addition, the Tm in data set [2] stood at 33.7 °C.

Regarding GATCATGTCGATGATC ((((((....)))))), the folding enthalpy in data set [1] is -37.1 kcal/mol. In data set [2], the Tm was determined as 51 °C.

Regarding GATCCGTAAACGGATC ((((((....)))))), the folding enthalpy in data set [1] is -38.2 kcal/mol. Also, the Tm in data set [2] is 60.3 °C.
